Experimental data as given in article PMC3654042 (Environmental toxicology, 2012).
“Also recorded” adds a separate entry of the source. Like-named read-outs stand apart in the source and are kept apart here. Each block holds one compound with its values, some of them ahead of it.

Legend:
[1] = target: T1, purified porcine liver PMPMEase (Sus scrofa, UniProt Q29550); experiment: Inhibition of purified porcine liver PMPMEase; assay type: biochemical; details: for residual enzyme activity (suppressed to) / inhibition of PMPMEase: fragrance 1 mM, PMPMEase 5 µg, 1 mM RD-PNB, 1 h; for residual enzyme activity (suppressed to): % of uninhibited control
T1 sequence (Q29550 19-566): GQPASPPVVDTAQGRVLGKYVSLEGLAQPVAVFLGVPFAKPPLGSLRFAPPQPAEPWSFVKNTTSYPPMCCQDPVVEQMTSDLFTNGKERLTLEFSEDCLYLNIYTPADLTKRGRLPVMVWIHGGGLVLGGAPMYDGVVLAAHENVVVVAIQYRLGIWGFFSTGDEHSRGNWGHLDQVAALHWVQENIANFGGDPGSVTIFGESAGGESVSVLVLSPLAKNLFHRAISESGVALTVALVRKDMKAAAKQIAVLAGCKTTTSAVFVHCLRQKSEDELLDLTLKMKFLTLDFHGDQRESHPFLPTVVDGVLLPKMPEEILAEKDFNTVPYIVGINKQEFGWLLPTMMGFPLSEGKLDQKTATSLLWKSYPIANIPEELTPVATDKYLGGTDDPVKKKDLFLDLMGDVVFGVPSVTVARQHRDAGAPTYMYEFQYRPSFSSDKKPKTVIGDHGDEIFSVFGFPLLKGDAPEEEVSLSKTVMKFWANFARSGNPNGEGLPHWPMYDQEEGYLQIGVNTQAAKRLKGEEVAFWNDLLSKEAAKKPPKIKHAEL
Procedure, shortened: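 Single-concentration screen: test compound 1 mM in DMSO was incubated with 5 µg purified pig liver PMPMEase and 1 mM RD-PNB substrate for 1 h in 100 mM Tris–HCl, pH 7.4, at 37°C. Stopped with methanol, chilled on ice, and centrifuged at 5000 × g for 5 min. Residual activity was measured by reversed-phase HPLC of the supernatant, as % of uninhibited control, N = 3.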

[2] = system: human neuroblastoma SH-SY5Y cells; experiment: Cell viability; assay type: cell-based; details: for cell degeneration: SH-SY5Y cells, 1–200 µM, 48 h
Procedure, shortened: (§1)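 SH-SY5Y neuroblastoma cells grown in DMEM/F12 with 10% heat-inactivated FBS and penicillin/streptomycin at 37°C, 5% CO2, trypsinized at 80–90% confluence, and plated in 96-well plates. Exposed in serum-free DMEM/F12 to test compound (1–200 µM, acetone vehicle, 1% final), re-dosed identically at 24 h, for 48 h. Resazurin (0.05%) added for 2 h in the dark at room temperature. Fluorescence read at ex 560/em 590 nm as % of untreated control, mean ± SEM, N = 4.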

[3] = system: human lung cancer A549 cells; experiment: Cell viability; assay type: cell-based; details: for cell degeneration: A549 cells, 1–200 µM, 48 h
Procedure, shortened: as §1, with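 “A549” for “SH-SY5Y neuroblastoma”, “seeded” for “plated”, “Treated with” for “Exposed in serum-free DMEM/F12 to”, “final) in serum-free RPMI 1640/F12, with the same dose re-added” for “final), re-dosed identically”, “nm and expressed” for “nm”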

[4] = system: human lung cancer A549 cells; experiment: Apoptosis assay; assay type: cell-based; details: 0–10 µM, serum-free medium
Procedure, shortened: (§2)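 Treatment at 0–10 µM in serum-free medium at 37°C in 5% CO2/95% humidified air, one addition per well. Exposure is 24 h per methods and 48 h per figure legend. A549 were seeded at 2 × 10^5 per well and SH-SY5Y at 3 × 10^5 per well in 24-well plates. Stained in the dark with EB/AO 10 µg/mL for 15 min and viewed at 400× with 480/30 nm excitation. Green nuclei were scored live, condensed or fragmented orange chromatin apoptotic, and normal orange nuclei necrotic.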

[5] = system: human neuroblastoma SH-SY5Y cells; experiment: Apoptosis assay; assay type: cell-based; details: 0–10 µM, serum-free medium
Procedure, shortened: as §2

[6] = purified porcine liver PMPMEase, RD-PNB substrate

SMILES: CC(=O)c1cc2c(cc1C)C(C)(C)C(C)CC2(C)C (stereo not drawn) [Tonalide]
residual enzyme activity (suppressed to) [1]: less than 25%
Ki [1, 6]: 14 µM
cell degeneration [2]: significant degeneration
cell degeneration [3]: significant degeneration
EC50 ([3]; read-out: EC50 cell degeneration, lung cancer A549 cells, resazurin reduction): 14 µM
apoptosis (AO/EB staining, words) [4]: apoptosis was observed in a concentration-dependent manner; also recorded: induced apoptosis
apoptosis (AO/EB staining, words) [5]: apoptosis was observed in a concentration-dependent manner; also recorded: induced apoptosis

SMILES: CC1COCc2cc3c(cc21)C(C)(C)C(C)C3(C)C (stereo not drawn) [Galaxolide]
Ki [1]: 11 µM
residual enzyme activity (suppressed to) [1]: less than 25%
EC50 ([2]; Homo sapiens, SH-SY5Y, read-out: EC50 cell degeneration): 26 µM
cell degeneration [2]: significant degeneration
cell degeneration [3]: significant degeneration
EC50 ([3]; Homo sapiens, A549, read-out: EC50 cell degeneration): 58 µM
apoptosis (AO/EB staining, words) [4]: induced apoptosis
apoptosis (AO/EB staining, words) [5]: induced apoptosis

SMILES: O=C1CCCCCCCCCCCCCCO1 [ω-Pentadecalactone, ω-pentadecalactone]
residual enzyme activity (suppressed to) [1]: less than 25%
Ki [1, 6]: 46 µM

SMILES: CCCCC1CCCCC(=O)O1 (stereo not drawn) [ε-decalactone]
inhibition of PMPMEase [1]: 30%
residual enzyme activity (suppressed to) [1]: less than 25%

Now from value to compound:

residual enzyme activity (suppressed to) [1]: less than 25%
Ki [1, 6]: 4 µM
SMILES: CC1=C(C=O)C(C)(C)CCC1 [β-Cyclocitral, β-cyclocitral]

residual enzyme activity (suppressed to) [1]: less than 25%
Ki [1, 6]: 12 µM
SMILES: CCCCCCCCC1CCC(=O)O1 (stereo not drawn) [Dodecalactone, γ-dodecalactone]

Ki [1]: 173 µM
IC50 ([1]; IC50, purified porcine liver PMPMEase, value as worded in text): > 1000 µM
inhibition of PMPMEase [1]: 60%
residual enzyme activity (suppressed to) [1]: less than 25%
SMILES: CCCCC=O [Pentanal, pentanal]
